Experimental data: ChEMBL document CHEMBL1136404, “Synthesis and biological evaluation of new UDP-GalNAc analogues for the study of polypeptide-alpha-GalNAc-transferases” (Bioorg Med Chem Lett, 2003)

Experiments:
[1] = Inhibitory activity against GalNAc transferase 1 at a concentration of 1000 uM
Summary of the method: (§1)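 Bovine ppGalNAc-T1 (EC 2.4.1.41), secreted 6His-tagged protein from baculovirus-infected insect cells, Ni-NTA purified (0.5 U/mg). Stopped with ice-cold water; glycopeptide recovered on C18 cartridge, eluted with methanol, scintillation counted. Inhibition reported as relative %.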

[2] = Inhibitory activity against GalNAc transferase 1 at a concentration of 20 uM; summary of the method: as §1
[3] = Inhibitory activity against GalNAc transferase 1 at a concentration of 200 uM; summary of the method: as §1

inhibition [1] [%]	inhibition [2] [%]	inhibition [3] [%]	Structure (SMILES)
74	0	30	COC1C(O)C(CO)OC(OP(=O)(O)OP(=O)(O)OC[C@H]2OC(n3ccc(=O)[nH]c3=O)[C@H](O)[C@@H]2O)C1NC(C)=O (some centres not stated)
79	0	39	CC(=O)N[C@@H]1[C@H](OP(=O)(O)OP(=O)(O)OC[C@H]2O[C@@H](n3ccc(=O)[nH]c3=O)[C@H](O)[C@@H]2O)O[C@@H](CO)[C@H](O)[C@H]1O
72	0	7	COC1C(CO)OC(OP(=O)(O)OP(=O)(O)OC[C@H]2OC(n3ccc(=O)[nH]c3=O)[C@H](O)[C@@H]2O)C(NC(C)=O)C1O (some centres not stated)
76	0	17	COCC1OC(OP(=O)(O)OP(=O)(O)OC[C@H]2OC(n3ccc(=O)[nH]c3=O)[C@H](O)[C@@H]2O)C(NC(C)=O)C(O)C1O (some centres not stated)
